The subject of one assay is A-427. Kind of assay: Cytotoxicity against human A427 cells after 96 hrs by crystal violet staining. The assay is classed as functional, cell-based. As to conditions: A-427, 96 h. In outline:
(§1)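 Compounds were held as 20 mM DMSO stocks at -20 °C and serially diluted in DMSO to working solutions of 20, 10, 5.0, 2.50, 1.25 and […]. Five of these were diluted 1000-fold into medium, with DMSO-only controls. Dividing cells had 96 h continuous exposure, then glutaraldehyde fixation and crystal violet staining. Dye was redissolved in 70% ethanol and read at OD 570 nm. IC50 came from linear regression of log dose–response curves.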

For assay [1], the system named is DAN-G. Kind of assay: Cytotoxicity against human DAN-G cells after 96 hrs by crystal violet staining. The class given is functional, cell-based. An outline of the steps: as §1
The next assay concerns 5637. The assay can be described thus: Cytotoxicity against human 5637 cells after 96 hrs by crystal violet staining. The assay is classed as functional, cell-based. As to conditions: Homo sapiens, 5637, 96 h. In outline: as §1
Assay [2] deals with RT-4. Kind of assay: Cytotoxicity against human RT4 cells after 96 hrs by crystal violet staining. The class given is functional, cell-based. The conditions noted are these: RT-4, 96 h. An outline of the steps: as §1
A short description of assay [3]: Cytotoxicity against human LCLC-103H cells after 96 hrs by crystal violet staining. The assay is classed as functional, cell-based. In outline: as §1
The test system of a further assay is MCF7. The assay can be described thus: Cytotoxicity against human MCF7 cells after 96 hrs by crystal violet staining. The assay is classed as functional, cell-based. As to conditions: MCF7, 96 h. In outline: as §1
Assay [4] can be described thus: Growth inhibition of human LCLC-103H cells at 20 uM after 96 hrs by crystal violet staining. The class given is functional. As to conditions: read-out: GI. An outline of the steps:
(§2)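 This was a single-concentration screen. Actively dividing cells had 96 h continuous exposure to compound diluted 1000-fold from a DMSO solution into medium. Cells were fixed with glutaraldehyde and stained with crystal violet. Bound dye was redissolved in 70% ethanol and read at OD 570 nm. Growth inhibition was expressed against untreated controls.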

In assay [5] the test system is DAN-G. Kind of assay: Growth inhibition of human DAN-G cells at 20 uM after 96 hrs by crystal violet staining. The assay is classed as functional. As to conditions: read-out: GI. An outline of the steps:
as §2

Assay [6] relates to RT-4. Kind of assay: Growth inhibition of human RT4 cells at 20 uM after 96 hrs by crystal violet staining. The assay is classed as functional. The conditions noted are these: RT-4, 96 h, read-out: GI. An outline of the steps:
as §2

pIC50: −log10 of the molar value.

By pIC50 is commonly meant −log10 of the IC50, conventionally taken in molar units. Higher therefore signals a low IC50. With `Cc1c(C)n(Cc2ccccc2)c2nc(N(C)C)cc(N)c12`, the pIC50 in the assay with A-427 was 4.90; in the assay on DAN-G [1] it was less than 4.70; with 5637 it was 4.93; in the assay on RT-4 [2], 4.71; in assay [3], less than 4.70; in the assay with MCF7, 4.88. The inhibition of growth at 20 µM (in [4]; in the assay with DAN-G [5]) was less than 50% throughout.

Consider `C=CCn1c(-c2ccccc2)c(-c2ccccc2)c2c(N)cc(N(C)C)nc21`, for which the pIC50 with A-427 was 5.41; in the assay with DAN-G [1] it was less than 4.70; with 5637, 4.77; in the assay on RT-4 [2] it was 4.92; in [3] it was less than 4.70; in the assay with MCF7, 5.04. Besides, the inhibition of growth at 20 µM (in assay [4]; in the assay with DAN-G [5]) was less than 50% in each case.

Regarding `Cc1c(-c2ccccc2)sc2nc(N(C)C)cc(N)c12`, the pIC50 in the assay on A-427 was 4.82; in the assay with DAN-G [1], 4.79; in the assay with 5637 it was 4.75; in the assay with RT-4 [2], 5.21; in assay [3], less than 4.70; in the assay on MCF7, 4.87. For the same molecule, in [4], the inhibition of growth at 20 µM is less than 50%.

Consider `Cc1cc2c(N)cc(N(C)C)nc2nc1-c1ccccc1`, for which the pIC50 was 4.93 in the assay with A-427; 4.74 in the assay on DAN-G [1]; 5.05 with 5637; 5.30 with RT-4 [2]; less than 4.70 in assay [3]; 4.93 in the assay with MCF7. Also, the inhibition of growth at 20 µM in [4] was less than 50%.

Regarding `CN(C)c1cc(N)c2c(-c3ccccc3)c(-c3ccccc3)sc2n1`, the inhibition of growth at 20 µM in the assay on RT-4 [6] is less than 50%. The pIC50 in the assay with A-427 is 4.95; in the assay with DAN-G [1], 4.82; in the assay with 5637, 5.00; in the assay on RT-4 [2] it was less than 4.70; in assay [3] it was 4.97; with MCF7 it was 4.79.

As for `CN(C)c1cc(N)c2c(n1)[nH]c1c3ccccc3ccc12`, the negative-log IC50 (pIC50) in the assay with A-427 was 5.18; in the assay on DAN-G [1] it was 5.01; in the assay on 5637, 5.10; in the assay on RT-4 [2], 5.18; in assay [3], 5.01; in the assay on MCF7 it was 5.12.

Take `Nc1cc(N2CCCC2)nc2nc(-c3ccccc3)c(-c3ccccc3)cc12`: the pIC50 was 5.36 in the assay with A-427; 5.20 in the assay on DAN-G [1]; 5.56 in the assay with 5637; 4.92 in the assay with RT-4 [2]; 4.90 in assay [3]; 5.39 in the assay on MCF7.

Regarding `Nc1cc(N2CCCC2)nc2oc(-c3ccccc3)c(-c3ccccc3)c12`, the pIC50 is 4.86 with A-427; less than 4.70 with DAN-G [1]; 4.74 in the assay with 5637; 4.75 in the assay on RT-4 [2]; less than 4.70 in assay [3]; 4.83 in the assay with MCF7. Besides, the inhibition of growth at 20 µM (in assay [4]; with DAN-G [5]) was less than 50% in each case.

As to `CN(C)c1cc(N)c2c3c(n(Cc4ccccc4)c2n1)CCCC3`, the pIC50 (with DAN-G [1]; in assay [3]) was less than 4.70 in each case. Besides, the inhibition of growth at 20 µM (in [4]; in the assay on DAN-G [5]) was less than 50% throughout.

As to `CN(C)c1cc(N)c2ccc3ccccc3c2n1`, the pIC50 in the assay on A-427 was 5.09; in the assay with DAN-G [1] it was 4.99; with 5637, 5.00; in the assay on RT-4 [2], 5.11; in assay [3] it was 5.05; in the assay with MCF7, 5.21.

In the case of `CN(C)c1cc(N)c2cc(-c3ccccc3)c(-c3ccccc3)nc2n1`, the pIC50 is 5.10 in the assay with A-427; 4.94 with DAN-G [1]; 5.10 with 5637; 4.84 with RT-4 [2]; 4.86 in assay [3]; 5.11 in the assay on MCF7.

As to `Cc1c2ccncc2c(C)c2c1[nH]c1ccccc12` [ELLIPTECINE], the pIC50 was 6.05 with A-427; 6.05 in the assay on 5637; 5.92 in the assay on RT-4 [2]; 6.10 in assay [3]; 6.37 with MCF7.

Source of the values: ChEMBL document CHEMBL1152956, “Synthesis and cytotoxic activity of 5,6-heteroaromatically annulated pyridine-2,4-diamines” (Bioorg Med Chem, 2009).
